Measured values published in ChEMBL document CHEMBL1156792, “Application of the dipeptidyl peptidase IV (DPPIV/CD26) based prodrug approach to different amine-containing drugs” (J Med Chem, 2010).
Values after ≈ are worked out from the molar mass of the structure shown. Peptide text beside a SMILES is read from it. * marks the point of attachment. X2 = OC[C@H]1O[C@@H](n2cnc3c(N*)ncnc32)[C@@H](O)[C@@H]1O; X1 = O=c1nc(N*)ccn1[C@@H]1O[C@H](CO)[C@@H](O)[C@@H]1O

Legend:
[1] = system: Human immunodeficiency virus 1; experiment: Antiviral activity against HIV1 3B infected in human CEM cells assessed as inhibition of virus-induced cytopathicity; format: functional, organism-based; conditions: Human immunodeficiency virus 1, 3B, CCRF-CEM
In short: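 CEM cells (~4.5 × 10⁵/mL) were infected with HIV-1 IIIB at 100 CCID₅₀/mL and exposed to compound dilutions (final 0.62–2000 μM) at 37 °C. Giant cell formation was scored microscopically after 4–5 days. EC₅₀ is the concentration preventing syncytium formation by 50%.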

HeLa = experiment: Cytotoxicity against human HeLa cells assessed as inhibition of cell proliferation after 48 hrs; format: functional, cell-based
CCRF-CEM = experiment: Cytotoxicity against human CEM cells assessed as inhibition of cell proliferation after 48 hrs; format: functional, cell-based
L1210 = experiment: Cytotoxicity against mouse L1210 cells assessed as inhibition of cell proliferation after 48 hrs; format: functional, cell-based; conditions: L1210, 48 h
In short: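 L1210 cells were seeded at (5–7.5) × 10⁴ cells/well in 200 μL wells with compound. Cell number was counted by Coulter counter after 48 h. IC₅₀ is the concentration inhibiting proliferation by 50%.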

Vaccinia virus [2] = experiment: Antiviral activity against Vaccinia virus Lederle infected in HEL cells assessed as inhibition of virus-induced cytopathicity in presence of vildagliptin; format: functional, organism-based; conditions: Orthopoxvirus vaccinia
Vaccinia virus [3] = experiment: Antiviral activity against Vaccinia virus Lederle infected in HEL cells assessed as inhibition of virus-induced cytopathicity; format: functional, organism-based; conditions: Orthopoxvirus vaccinia
Human alphaherpesvirus 1 [4] = experiment: Antiviral activity against HSV1 KOS infected in HEL cells assessed as inhibition of virus-induced cytopathicity in presence of vildagliptin; format: functional, organism-based; conditions: Human alphaherpesvirus 1, KOS
In short: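 HEL cells were infected with HSV-1 (KOS) at 100 CCID₅₀/mL with compound. The CD26 inhibitor vildagliptin (20 μM) was added once at the start of infection.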

Human alphaherpesvirus 1 [5] = experiment: Antiviral activity against HSV1 KOS infected in HEL cells assessed as inhibition of virus-induced cytopathicity; format: functional, organism-based; conditions: Human alphaherpesvirus 1, KOS
In short: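 HEL cell cultures in 96-well plates were infected with HSV-1 (KOS) at 100 CCID₅₀/mL in the presence or absence of compound.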

Dipeptidyl peptidase 4 = Dipeptidyl peptidase 4 (Homo sapiens, UniProt P27487); experiment: Inhibition of human DPP4 from human Caco-2 cells; format: cell-based
Serum [6] = experiment: Stability in 20 % human serum assessed as 6-aminoquinoline formation after 2 hrs; format: ADME, cell-free
In short: (§1)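 Prodrug (50 μM) in PBS with 0.1% DMSO was incubated at 37 °C with purified CD26 (1.5 mU) or 20% human or bovine serum in PBS. Samples taken at time points were quenched in cold methanol on ice, centrifuged at 4 °C and analyzed by RP-8 HPLC. Buffer A was 50 mM NaH₂PO₄ with 5 mM heptanesulfonic acid, pH 3.2; buffer B was acetonitrile.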

Serum [7] = experiment: Stability in 20 % bovine serum assessed as 6-aminoquinoline formation after 2 hrs; format: ADME, cell-free, Bos taurus; conditions: cattle; in short: as §1
[8] = Solubility in water; format: physicochemical
In short: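 Excess solid was suspended in deionized water, sonicated 10 min at room temperature, equilibrated overnight at room temperature and centrifuged. Supernatant was diluted into a five-point standard curve range. Concentration came from HPLC peak area against a DMSO-dissolved standard of known concentration.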

Serum [9] = experiment: Stability in 20 % bovine serum assessed as 6-aminoquinoline formation within 4 hrs; format: ADME, cell-free, Bos taurus; conditions: cattle; in short: as §1
[10] = Stability assessed as 6-aminoquinoline formation in human recombinant CD26 measured within 4 hrs; format: ADME; in short: as §1
Serum [11] = experiment: Stability in 20 % human serum assessed as 6-aminoquinoline formation within 4 hrs; format: ADME, cell-free; in short: as §1

Chain of Dipeptidyl peptidase 4 (P27487 whole entry): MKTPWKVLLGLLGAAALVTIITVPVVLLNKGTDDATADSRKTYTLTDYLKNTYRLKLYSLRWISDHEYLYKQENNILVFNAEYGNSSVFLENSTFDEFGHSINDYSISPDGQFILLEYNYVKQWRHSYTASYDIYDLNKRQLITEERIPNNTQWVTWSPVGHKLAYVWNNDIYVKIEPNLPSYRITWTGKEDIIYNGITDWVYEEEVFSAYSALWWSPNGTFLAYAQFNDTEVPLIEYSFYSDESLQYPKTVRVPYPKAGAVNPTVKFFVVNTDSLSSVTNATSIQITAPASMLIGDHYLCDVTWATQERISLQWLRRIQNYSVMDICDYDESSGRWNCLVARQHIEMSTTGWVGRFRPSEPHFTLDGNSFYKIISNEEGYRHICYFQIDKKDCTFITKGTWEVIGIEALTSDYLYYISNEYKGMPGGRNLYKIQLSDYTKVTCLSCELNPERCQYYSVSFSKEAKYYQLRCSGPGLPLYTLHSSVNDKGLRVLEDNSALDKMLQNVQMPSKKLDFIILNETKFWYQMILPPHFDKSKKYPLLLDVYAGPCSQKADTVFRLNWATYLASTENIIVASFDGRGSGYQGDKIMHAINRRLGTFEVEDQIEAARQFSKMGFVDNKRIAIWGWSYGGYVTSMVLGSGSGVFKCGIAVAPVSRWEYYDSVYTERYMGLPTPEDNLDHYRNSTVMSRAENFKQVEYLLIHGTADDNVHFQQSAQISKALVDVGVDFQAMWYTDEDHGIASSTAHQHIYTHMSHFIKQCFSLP

CC(C)(C)[Si](C)(C)OC[C@H]1O[C@@H](n2ccc(N)nc2=O)[C@@H](O)[C@@H]1O[Si](C)(C)C(C)(C)C
EC50 [1]: 70 nM

CC(C)[C@H](N)C(=O)N[C@@H](C)C(=O)N[C@H](C(=O)N1CCC[C@H]1C(=O)Nc1ccn([C@@H]2O[C@H](CO)[C@@H](O)[C@@H]2O)c(=O)n1)C(C)C (H-VAVP-X1)
IC50 (HeLa): 560 nM
IC50 (CCRF-CEM): 50 nM
IC50 (L1210): 82 nM

Nc1ncnc2c1ncn2[C@@H]1O[C@H](CO)[C@@H](O)[C@@H]1O [VIDARABINE]
EC50 (Vaccinia virus [2]): 10000 nM
EC50 (Vaccinia virus [3]): 8300 nM
EC50 (Human alphaherpesvirus 1 [4]): 42000 nM
EC50 (Human alphaherpesvirus 1 [5]): 35000 nM
IC50 (Dipeptidyl peptidase 4): 62 nM

Nc1ccn([C@@H]2O[C@H](CO)[C@@H](O)[C@@H]2O)c(=O)n1 [CYTARABINE]
IC50 (HeLa): 260 nM

Cc1cn([C@@H]2O[C@H](CO[Si](C)(C)C(C)(C)C)[C@@]3(OS(=O)(=O)C=C3N)[C@H]2O[Si](C)(C)C(C)(C)C)c(=O)nc1NC(=O)[C@@H]1CCCN1C(=O)[C@@H](NC(=O)[C@@H]1CCCN1C(=O)[C@@H](N)C(C)C)C(C)C
Activity (Serum [6]): 20%
Activity (Serum [7]): 40%

CC(C)[C@H](N)C(=O)N1CCC[C@H]1C(=O)Nc1ccc2ncccc2c1
solubility [8]: 33.2 mg/mL (≈ 97.5 mM)

N[C@@H](CC(=O)O)C(=O)N1CCC[C@H]1C(=O)Nc1ccc2ncccc2c1
solubility [8]: 47.8 mg/mL (≈ 134 mM)

CC(C)[C@H](N)C(=O)N1CCC[C@H]1C(=O)N[C@H](C(=O)N1CCC[C@H]1C(=O)Nc1ncnc2c1ncn2[C@@H]1O[C@H](CO)[C@@H](O)[C@@H]1O)C(C)C (H-VPVP-X2)
solubility [8]: 34.7 mg/mL (≈ 52.7 mM)
EC50 (Vaccinia virus [2]): 135000 nM
EC50 (Vaccinia virus [3]): 16000 nM
EC50 (Human alphaherpesvirus 1 [4]): 238000 nM
EC50 (Human alphaherpesvirus 1 [5]): 54000 nM

Nc1ccc2ncccc2c1
solubility [8]: 7.01 mg/mL (≈ 48.6 mM)

CC(C)[C@H](N)C(=O)N1CCC[C@H]1C(=O)N[C@H](C(=O)N1CCC[C@H]1C(=O)Nc1ccn([C@@H]2O[C@H](CO)[C@@H](O)[C@@H]2O)c(=O)n1)C(C)C (H-VPVP-X1)
Activity (Serum [9]): 80%
Activity [10]: 80%
IC50 (HeLa): 630 nM
IC50 (CCRF-CEM): 57 nM
IC50 (L1210): 100 nM
Activity (Serum [11]): 80%
